In ChEMBL document CHEMBL4622928, “Discovery of 5-(4-methylpiperazin-1-yl)-2-nitroaniline derivatives as a new class of SIRT6 inhibitors” (Bioorg Med Chem Lett, 2020) one finds IC50 and Kd data, which are given here for one compound.

Broadly, the IC50 is the concentration at which inhibition is half-maximal. What is called Kd is a measure of binding affinity in units of concentration. Higher therefore signals weaker binding.

The target of one assay is T1, Histone deacetylase 8 (Homo sapiens, UniProt Q9BY41).
T1 sequence (Q9BY41 whole entry): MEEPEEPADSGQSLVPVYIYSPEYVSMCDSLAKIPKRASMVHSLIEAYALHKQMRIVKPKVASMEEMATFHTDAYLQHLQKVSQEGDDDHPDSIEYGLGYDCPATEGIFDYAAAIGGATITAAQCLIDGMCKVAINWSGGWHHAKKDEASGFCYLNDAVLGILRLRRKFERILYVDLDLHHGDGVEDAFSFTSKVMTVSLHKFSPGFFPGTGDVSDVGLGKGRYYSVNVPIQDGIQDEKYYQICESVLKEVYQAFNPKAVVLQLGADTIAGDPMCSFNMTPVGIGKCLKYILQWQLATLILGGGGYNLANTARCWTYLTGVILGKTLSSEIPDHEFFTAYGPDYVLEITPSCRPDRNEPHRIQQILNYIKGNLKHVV
Kind of assay: Inhibition of HDAC8 (unknown origin). Put shortly:
(§1)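 Each deacetylase was run in a Fluor de Lys (FDL) fluorogenic deacetylation assay as a selectivity screen, with compound tested at concentrations up to 200 μM. IC50 was estimated from the dose-response.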

For assay [1], the target named is NAD-dependent protein deacylase sirtuin-6 (Homo sapiens, UniProt Q8N6T7). As to the kind of experiment: Binding affinity to SIRT6 (unknown origin) by isothermal titration calorimetry. In general terms: In ITC the heat of successive injections is recorded.
Chain of NAD-dependent protein deacylase sirtuin-6 (Q8N6T7 whole entry): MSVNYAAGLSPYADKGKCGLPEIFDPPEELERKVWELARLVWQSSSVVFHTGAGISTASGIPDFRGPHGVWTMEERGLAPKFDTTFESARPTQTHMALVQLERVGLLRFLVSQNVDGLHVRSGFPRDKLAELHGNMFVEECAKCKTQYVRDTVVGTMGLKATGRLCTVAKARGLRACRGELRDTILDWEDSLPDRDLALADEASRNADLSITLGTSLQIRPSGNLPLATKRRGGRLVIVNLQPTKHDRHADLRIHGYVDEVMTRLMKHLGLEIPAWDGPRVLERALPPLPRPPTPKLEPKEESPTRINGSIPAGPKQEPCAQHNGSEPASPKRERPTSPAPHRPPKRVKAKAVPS
The target in assay [2] is T2, NAD-dependent protein deacetylase sirtuin-1 (Homo sapiens, UniProt Q96EB6).
T2 sequence (Q96EB6 whole entry): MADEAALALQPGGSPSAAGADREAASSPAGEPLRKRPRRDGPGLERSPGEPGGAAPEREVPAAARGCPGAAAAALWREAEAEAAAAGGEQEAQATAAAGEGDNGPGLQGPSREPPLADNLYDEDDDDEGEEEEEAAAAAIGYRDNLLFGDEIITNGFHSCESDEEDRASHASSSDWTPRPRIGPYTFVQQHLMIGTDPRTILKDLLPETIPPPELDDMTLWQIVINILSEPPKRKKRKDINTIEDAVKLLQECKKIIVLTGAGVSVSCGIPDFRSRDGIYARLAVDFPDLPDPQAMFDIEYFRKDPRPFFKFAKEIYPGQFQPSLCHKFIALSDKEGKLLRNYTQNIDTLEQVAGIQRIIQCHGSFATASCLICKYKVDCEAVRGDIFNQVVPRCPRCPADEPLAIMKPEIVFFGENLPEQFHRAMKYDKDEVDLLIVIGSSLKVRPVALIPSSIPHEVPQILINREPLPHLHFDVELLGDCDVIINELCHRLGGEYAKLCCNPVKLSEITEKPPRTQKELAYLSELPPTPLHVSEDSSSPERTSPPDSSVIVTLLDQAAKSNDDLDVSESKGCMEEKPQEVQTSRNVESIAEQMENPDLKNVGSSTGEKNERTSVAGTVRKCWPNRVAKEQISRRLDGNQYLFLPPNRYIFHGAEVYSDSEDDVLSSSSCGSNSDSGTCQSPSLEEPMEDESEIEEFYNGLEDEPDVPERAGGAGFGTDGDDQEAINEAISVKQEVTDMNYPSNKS
Kind of assay: Inhibition of SIRT1 (unknown origin). Put shortly: as §1

As to `CN1CCN(c2ccc([N+](=O)[O-])c(N)c2)CC1`, the IC50 (on Histone deacetylase 8; in assay [2]) was > 200 µM each time. The compound also gave a Kd in assay [1] of 10 µM.
